From paper PMC9116722 (Cancer chemotherapy and pharmacology, 2022)

Test: Adverse events
Format: in vivo, human
Details: BRCAmut
Summary of the method: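 Patients with germline BRCA-mutated cancers, or BRCA-wildtype TNBC or platinum-refractory ovarian cancer, took oral drug continuously twice daily in 28-day cycles. There were nine dose levels from 50 to 500 mg BID under 3+3 escalation, run separately per cohort after the first DLT. Toxicities were graded by CTCAE v4.0, with DLTs assessed during cycle 1.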

Structure (SMILES): C[C@]1(c2nc3c(C(N)=O)cccc3[nH]2)CCCN1 [veliparib]
- Anemia, Grade 3 (DL3 100/100 mg AM/PM): 0 number of patients (%)
- Anemia, Grade 4 (DL3 100/100 mg AM/PM): 0 number of patients (%)
- Any Grade 3/4 toxicity (DL3 100/100 mg AM/PM): 0 number of patients (%)
- Any Grade 3 toxicity (DL3 100/100 mg AM/PM): 0 number of patients (%)
- Any Grade 4 toxicity (DL3 100/100 mg AM/PM): 0 number of patients (%)
- Appendicitis, Grade 3 (DL3 100/100 mg AM/PM): 0 number of patients (%)
- Aspartate aminotransferase increased, Grade 3 (DL3 100/100 mg AM/PM): 0 number of patients (%)
- Dehydration, Grade 3 (DL3 100/100 mg AM/PM): 0 number of patients (%)
- Dyspnea, Grade 4 (DL3 100/100 mg AM/PM): 0 number of patients (%)
- Fatigue, Grade 3 (DL3 100/100 mg AM/PM): 0 number of patients (%)
- Headache, Grade 3 (DL3 100/100 mg AM/PM): 0 number of patients (%)
- Hypophosphatemia, Grade 3 (DL3 100/100 mg AM/PM): 0 number of patients (%)
- Lymphocyte count decreased, Grade 3 (DL3 100/100 mg AM/PM): 0 number of patients (%)
- Lymphocyte count decreased, Grade 4 (DL3 100/100 mg AM/PM): 0 number of patients (%)
- Nausea, Grade 3 (DL3 100/100 mg AM/PM): 0 number of patients (%)
- Platelet count decreased, Grade 4 (DL3 100/100 mg AM/PM): 0 number of patients (%)
- Thromboembolic event, Grade 3 (DL3 100/100 mg AM/PM): 0 number of patients (%)
- Thromboembolic event, Grade 4 (DL3 100/100 mg AM/PM): 0 number of patients (%)
- Urinary tract infection, Grade 3 (DL3 100/100 mg AM/PM): 0 number of patients (%)
- Abdominal pain, Grade 3 (DL6 200/200 mg AM/PM): 0 number of patients (%)
- Alkaline phosphatase increased, Grade 3 (DL6 200/200 mg AM/PM): 0 number of patients (%)
- Anemia, Grade 3 (DL6 200/200 mg AM/PM): 0 number of patients (%)
- Anemia, Grade 4 (DL6 200/200 mg AM/PM): 0 number of patients (%)
- Any Grade 3/4 toxicity (DL6 200/200 mg AM/PM): 0 number of patients (%)
- Any Grade 3 toxicity (DL6 200/200 mg AM/PM): 0 number of patients (%)
- Any Grade 4 toxicity (DL6 200/200 mg AM/PM): 0 number of patients (%)
- Appendicitis, Grade 3 (DL6 200/200 mg AM/PM): 0 number of patients (%)
- Aspartate aminotransferase increased, Grade 3 (DL6 200/200 mg AM/PM): 0 number of patients (%)
- Dehydration, Grade 3 (DL6 200/200 mg AM/PM): 0 number of patients (%)
- Dyspnea, Grade 4 (DL6 200/200 mg AM/PM): 0 number of patients (%)
- Fatigue, Grade 3 (DL6 200/200 mg AM/PM): 0 number of patients (%)
- Headache, Grade 3 (DL6 200/200 mg AM/PM): 0 number of patients (%)
- Hypophosphatemia, Grade 3 (DL6 200/200 mg AM/PM): 0 number of patients (%)
- Lymphocyte count decreased, Grade 3 (DL6 200/200 mg AM/PM): 0 number of patients (%)
- Lymphocyte count decreased, Grade 4 (DL6 200/200 mg AM/PM): 0 number of patients (%)
- Nausea, Grade 3 (DL6 200/200 mg AM/PM): 0 number of patients (%)
- Platelet count decreased, Grade 4 (DL6 200/200 mg AM/PM): 0 number of patients (%)
- Thromboembolic event, Grade 3 (DL6 200/200 mg AM/PM): 0 number of patients (%)
- Thromboembolic event, Grade 4 (DL6 200/200 mg AM/PM): 0 number of patients (%)
- Urinary tract infection, Grade 3 (DL6 200/200 mg AM/PM): 0 number of patients (%)
- Abdominal pain, Grade 3 (DL7 300/300 mg AM/PM): 0 number of patients (%)
- Alkaline phosphatase increased, Grade 3 (DL7 300/300 mg AM/PM): 0 number of patients (%)
- Anemia, Grade 3 (DL7 300/300 mg AM/PM): 0 number of patients (%)
- Anemia, Grade 4 (DL7 300/300 mg AM/PM): 0 number of patients (%)
- Any Grade 3/4 toxicity (DL7 300/300 mg AM/PM): 2 (33) number of patients (%)
- Any Grade 3 toxicity (DL7 300/300 mg AM/PM): 2 (33) number of patients (%)
- Any Grade 4 toxicity (DL7 300/300 mg AM/PM): 0 number of patients (%)
- Appendicitis, Grade 3 (DL7 300/300 mg AM/PM): 1 (17) number of patients (%)
- Aspartate aminotransferase increased, Grade 3 (DL7 300/300 mg AM/PM): 0 number of patients (%)
- Dehydration, Grade 3 (DL7 300/300 mg AM/PM): 0 number of patients (%)
- Dyspnea, Grade 4 (DL7 300/300 mg AM/PM): 0 number of patients (%)
- Fatigue, Grade 3 (DL7 300/300 mg AM/PM): 0 number of patients (%)
- Headache, Grade 3 (DL7 300/300 mg AM/PM): 1 (17) number of patients (%)
- Hypophosphatemia, Grade 3 (DL7 300/300 mg AM/PM): 0 number of patients (%)
- Lymphocyte count decreased, Grade 3 (DL7 300/300 mg AM/PM): 1 (17) number of patients (%)
- Lymphocyte count decreased, Grade 4 (DL7 300/300 mg AM/PM): 0 number of patients (%)
- Nausea, Grade 3 (DL7 300/300 mg AM/PM): 0 number of patients (%)
- Platelet count decreased, Grade 4 (DL7 300/300 mg AM/PM): 0 number of patients (%)
- Thromboembolic event, Grade 3 (DL7 300/300 mg AM/PM): 0 number of patients (%)
- Thromboembolic event, Grade 4 (DL7 300/300 mg AM/PM): 0 number of patients (%)
- Urinary tract infection, Grade 3 (DL7 300/300 mg AM/PM): 0 number of patients (%)
- Abdominal pain, Grade 3 (DL8 400/400 mg AM/PM): 2 (6) number of patients (%)
- Alkaline phosphatase increased, Grade 3 (DL8 400/400 mg AM/PM): 0 number of patients (%)
- Anemia, Grade 3 (DL8 400/400 mg AM/PM): 1 (3) number of patients (%)
- Anemia, Grade 4 (DL8 400/400 mg AM/PM): 0 number of patients (%)
- Any Grade 3/4 toxicity (DL8 400/400 mg AM/PM): 11 (32) number of patients (%)
- Any Grade 3 toxicity (DL8 400/400 mg AM/PM): 11 (32) number of patients (%)
- Any Grade 4 toxicity (DL8 400/400 mg AM/PM): 1 (3) number of patients (%)
- Appendicitis, Grade 3 (DL8 400/400 mg AM/PM): 0 number of patients (%)
- Aspartate aminotransferase increased, Grade 3 (DL8 400/400 mg AM/PM): 0 number of patients (%)
- Dehydration, Grade 3 (DL8 400/400 mg AM/PM): 1 (3) number of patients (%)
- Dyspnea, Grade 4 (DL8 400/400 mg AM/PM): 0 number of patients (%)
- Fatigue, Grade 3 (DL8 400/400 mg AM/PM): 1 (3) number of patients (%)
- Headache, Grade 3 (DL8 400/400 mg AM/PM): 0 number of patients (%)
- Hypophosphatemia, Grade 3 (DL8 400/400 mg AM/PM): 1 (3) number of patients (%)
- Lymphocyte count decreased, Grade 3 (DL8 400/400 mg AM/PM): 7 (21) number of patients (%)
- Lymphocyte count decreased, Grade 4 (DL8 400/400 mg AM/PM): 1 (3) number of patients (%)
- Nausea, Grade 3 (DL8 400/400 mg AM/PM): 2 (6) number of patients (%)
- Platelet count decreased, Grade 4 (DL8 400/400 mg AM/PM): 0 number of patients (%)
- Thromboembolic event, Grade 3 (DL8 400/400 mg AM/PM): 2 (6) number of patients (%)
- Thromboembolic event, Grade 4 (DL8 400/400 mg AM/PM): 0 number of patients (%)
- Urinary tract infection, Grade 3 (DL8 400/400 mg AM/PM): 1 (3) number of patients (%)
- Abdominal pain, Grade 3 (DL9 500/500 mg AM/PM): 0 number of patients (%)
- Alkaline phosphatase increased, Grade 3 (DL9 500/500 mg AM/PM): 0 number of patients (%)
- Anemia, Grade 3 (DL9 500/500 mg AM/PM): 0 number of patients (%)
- Anemia, Grade 4 (DL9 500/500 mg AM/PM): 1 (14) number of patients (%)
- Any Grade 3/4 toxicity (DL9 500/500 mg AM/PM): 2 (29) number of patients (%)
